Measured values as given in ChEMBL document CHEMBL2086351, “Α-aryl-N-alkyl nitrones, as potential agents for stroke treatment: synthesis, theoretical calculations, antioxidant, anti-inflammatory, neuroprotective, and brain-blood barrier permeability properties” (J Med Chem, 2012).

What was measured:
[1] = Neuroprotective activity in Sprague-Dawley rat primary cortical neurons assessed as reversal of oxygen-glucose deprivation-induced neuronal damage at 250 uM by treated 4 hrs after OGD challenge measured after 24 hrs MTT assay relative to control; assay type: functional, cell-based; conditions: Cerebral cortex neuron
Outline: (§1)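 Primary cerebral cortex neurons, cultured 6–8 days, underwent 4 h oxygen–glucose deprivation. Compounds (0.1 μM–10 mM range) were added at the start of a 24 h reperfusion. Viability was read by MTT with untreated control as 100%. Neuroprotection = % recovery from the reperfusion-only value (0%) to control (100%). Three to five independent experiments; mean ± SEM.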

[2] = Antioxidant activity assessed as Fe3+/ascorbic acid-induced hydroxyl radical scavenging activity at 0.1 mM after 30 mins; assay type: functional
Outline: (§2)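 Tested in vitro at 0.1 mM. The hydroxyl radical line measures competition with DMSO for hydroxyl radicals. Superoxide was generated at pH 7.4 and read as nitroblue tetrazolium reduction to formazan at 560 nm. LOX inhibition was measured by UV absorbance enzyme assay with plant lipoxygenase.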

[3] = Antioxidant activity assessed as superoxide anion radical scavenging activity at 0.1 mM after 10 mins by tetrazolium dye assay; assay type: functional; outline: as §2
Mus musculus = assay: Neuroprotective activity in NMRI mouse assessed as protection against tert-butyl hydroperoxide-mediated lethality at 150 mg/kg, ip administered 30 mins before t-BHP challenge measured after 1 to 24 hrs; assay type: functional; conditions: route intraperitoneal
[4] = Neuroprotective activity in Sprague-Dawley rat primary cortical neurons assessed as reversal of oxygen-glucose deprivation-induced neuronal damage at 100 uM by treated 4 hrs after OGD challenge measured after 24 hrs MTT assay relative to control; assay type: functional, cell-based; conditions: Cerebral cortex neuron; outline: as §1
[5] = Neuroprotective activity in Sprague-Dawley rat primary cortical neurons assessed as reversal of oxygen-glucose deprivation-induced neuronal damage at 1 uM by treated 4 hrs after OGD challenge measured after 24 hrs MTT assay relative to control; assay type: functional, cell-based; conditions: Cerebral cortex neuron; outline: as §1
[6] = tested on: Radical scavenging activity; assay: Antioxidant activity assessed as DPPH radical scavenging activity at 0.5 mM after 2 hrs by spectrophotometric analysis; assay type: functional
Outline: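 DPPH radical test, measuring initial absorbance and absorbance after reaction spectrophotometrically.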

[7] = Neuroprotective activity in Sprague-Dawley rat primary cortical neurons assessed as reversal of oxygen-glucose deprivation-induced neuronal damage at 250 uM by treated 4 hrs after OGD challenge measured after 24 hrs by LDH release assay relative to control; assay type: functional, Cerebral cortex neuron
Outline: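 Primary cortical neurons, cultured 6–8 days, underwent 4 h oxygen–glucose deprivation followed by 24 h reperfusion. Compounds (1–250 μM) were added at reperfusion. Necrotic death was read as LDH release, normalized to untreated reperfusion cells as 100%. Four independent experiments; mean ± SEM; one-way ANOVA with Holm–Sidak post test.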

[8] = Permeability of the compound at pH 7.4 by PAMPA; assay type: ADME; conditions: read-out: permeability
Outline: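 PAMPA-BBB method of Di et al. (passive blood–brain barrier permeation). Effective permeability is reported as Pe in 10−6 cm s−1.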

[9] = Antioxidant activity against AAPH-induced lipid peroxidation assessed as induction time of inhibition at 0.1 mM; assay type: functional
[10] = molecular target: Lipoxygenase (Glycine max) (UniProt Q39829); assay: Inhibition of soybean lipoxygenase assessed as conversion of sodium linoleate to 13-hydroperoxylinoleic acid at 0.1 mM by competitive inhibition assay; outline: as §2

SMILES: CC(C)(C)/[N+]([O-])=C/c1cccc(C(F)(F)F)c1
- Activity [1]: 81.2%
- Activity [2]: 60%
- Activity [3]: 29%
- Activity (Mus musculus): 12%
- Activity [4]: 101%
- Activity [5]: 71.2%
- Activity [6]: 0.9%
- Activity [7]: 70.08%
- Papp [8]: 27 ×10⁻⁶ cm/s
- TIME [9]: 0 h
- inhibition [10]: 65%
